Tests used:
Type in all cases: functional
NCI-H23 = assay: Cytotoxicity against human NCI-H23 cells after 48 hrs by SRB assay; settings: NCI-H23, 48 h; for CC50: read-out: LC50 (the source's name)
Outline: (§1)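 NCI 60-cell-line screen. Cells preincubated 24 h at 37 °C, 5% CO2; time-zero plates TCA-fixed. Compounds dissolved in DMSO and tested at five concentrations (100, 10, 1.0, 0.1, 0.01 µM) for 48 h continuous exposure. Adherent cells fixed with cold TCA (10% final), then SRB stained; absorbance at 515 nm. GI50, TGI and LC50 calculated from growth relative to time-zero and untreated controls.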

LOX IMVI = assay: Cytotoxicity against human LOXIMVI cells after 48 hrs by SRB assay; outline: as §1
BT-549 = assay: Cytotoxicity against human BT549 cells after 48 hrs by SRB assay; settings: BT-549, 48 h; outline: as §1
HCT-116 = assay: Cytotoxicity against human HCT116 cells after 48 hrs by SRB assay; settings: HCT-116, 48 h; outline: as §1
MOLT-4 = assay: Cytotoxicity against human MOLT4 cells after 48 hrs by SRB assay; settings: MOLT-4, 48 h; outline: as §1
UACC-257 = assay: Cytotoxicity against human UACC257 cells after 48 hrs by SRB assay; settings: UACC-257, 48 h
Outline: (§2)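 NCI 60-cell screen. Cells grew 24 h (37 °C, 5% CO2) before compound was added. Compounds were in DMSO and diluted in medium with gentamicin, then tested at five levels (100, 10, 1.0, 0.1, 0.01 µM) with 48 h continuous exposure. Adherent cells were fixed with TCA (10% final) and stained with 0.4% SRB, absorbance read at 515 nm. A time-zero plate was included. LC50 is the concentration giving 50% loss of protein relative to time zero.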

HT-29 = assay: Cytotoxicity against human HT-29 cells after 48 hrs by SRB assay; settings: HT-29, 48 h; outline: as §1
HCT-15 = assay: Cytotoxicity against human HCT15 cells after 48 hrs by SRB assay; settings: HCT-15, 48 h; outline: as §1
SF-295 = assay: Cytotoxicity against human SF295 cells after 48 hrs by SRB assay; settings: SF-295, 48 h; outline: as §1
HOP-92 = assay: Cytotoxicity against human HOP92 cells after 48 hrs by SRB assay; settings: HOP-92, 48 h; outline: as §1
NCI-H226 = assay: Cytotoxicity against human NCI-H226 cells after 48 hrs by SRB assay; settings: NCI-H226, 48 h; outline: as §1
SN12C = assay: Cytotoxicity against human SN12C cells after 48 hrs by SRB assay; outline: as §1
Plasmodium falciparum = assay: Antimalarial activity against Plasmodium falciparum NF54 infected in human serum at 20 ug/ml after 48 hrs by fluorometric method
Outline: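 Asynchronous P. falciparum NF54 at 1.5–2% parasitemia, 5% hematocrit in RPMI with 10% human serum, exposed 48 h at 37 °C under 90% N2/5% CO2/5% O2 at the stated concentration; parasite DNA stained with ethidium bromide after proteinase K lysis; viability % = (Flu treated − medium)/(Flu untreated − medium) ×100; triplicate.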

SF-539 = assay: Cytotoxicity against human SF539 cells after 48 hrs by SRB assay; settings: SF-539, 48 h; for CC50: read-out: LC50 (the source's name); outline: as §1
MDA-MB-468 = assay: Cytotoxicity against human MDA-MB-468 cells after 48 hrs by SRB assay; settings: MDA-MB-468, 48 h; outline: as §1
IGROV-1 = assay: Cytotoxicity against human IGROV1 cells after 48 hrs by SRB assay; settings: IGROV-1, 48 h; outline: as §1
HCC 2998 = assay: Cytotoxicity against human HCC2998 cells after 48 hrs by SRB assay; settings: HCC 2998, 48 h; outline: as §1
SR = assay: Cytotoxicity against human SR cells after 48 hrs by SRB assay; outline: as §2
RPMI-8226 = assay: Cytotoxicity against human RPMI8226 cells after 48 hrs by SRB assay; settings: RPMI-8226, 48 h; outline: as §1
MDA-MB-435 = assay: Cytotoxicity against human MDA-MB-435 cells after 48 hrs by SRB assay; settings: MDA-MB-435, 48 h; outline: as §1
HOP-62 = assay: Cytotoxicity against human HOP62 cells after 48 hrs by SRB assay; settings: HOP-62, 48 h; outline: as §1
SF-268 = assay: Cytotoxicity against human SF268 cells after 48 hrs by SRB assay; settings: SF-268, 48 h; outline: as §1
MDA-MB-231 = assay: Cytotoxicity against human MDA-MB-231 cells after 48 hrs by SRB assay; settings: MDA-MB-231, 48 h; outline: as §1
CCRF-CEM = assay: Cytotoxicity against human CCRF-CEM cells after 48 hrs by SRB assay; outline: as §1
Hs-578T = assay: Cytotoxicity against human Hs578T cells after 48 hrs by SRB assay; outline: as §1
UACC-62 = assay: Cytotoxicity against human UACC62 cells after 48 hrs by SRB assay; settings: UACC-62, 48 h; for CC50: read-out: LC50 (the source's name); outline: as §2
T47D = assay: Cytotoxicity against human T47D cells after 48 hrs by SRB assay; outline: as §2
PC-3 = assay: Cytotoxicity against human PC3 cells after 48 hrs by SRB assay; settings: PC-3, 48 h; outline: as §1
TK-10 = assay: Cytotoxicity against human TK10 cells after 48 hrs by SRB assay; settings: TK-10, 48 h; outline: as §2
ACHN = assay: Cytotoxicity against human ACHN cells after 48 hrs by SRB assay; settings: for CC50: read-out: LC50 (the source's name); outline: as §1
NCI/ADR-RES = assay: Cytotoxicity against human NCI/ADR-RES cells after 48 hrs by SRB assay; settings: for CC50: read-out: LC50 (the source's name); outline: as §1
CAKI-1 = assay: Cytotoxicity against human Caki1 cells after 48 hrs by SRB assay; settings: CAKI-1, 48 h; outline: as §1
SNB-75 = assay: Cytotoxicity against human SNB75 cells after 48 hrs by SRB assay; settings: SNB-75, 48 h; outline: as §2

Structure (SMILES): O=CN1N=C(c2ccc(Nc3ccnc4cc(Cl)ccc34)cc2)CC1c1ccccc1 (stereo not given)
- GI50 (NCI-H23): 3.64 µM
- CC50 (NCI-H23): > 100 µM
- GI50 (LOX IMVI): 1.61 µM
- LC50 (LOX IMVI): 6.88 µM
- GI50 (BT-549): 3.81 µM
- LC50 (50% net cell kill vs time zero) (BT-549): 53.8 µM
- GI50 (HCT-116): 3.58 µM
- LC50 (HCT-116): > 100 µM
- GI50 (MOLT-4): 2.28 µM
- LC50 (MOLT-4): > 100 µM
- GI50 (UACC-257): 10.1 µM
- LC50 (UACC-257): > 100 µM
- GI50 (HT-29): 3.21 µM
- LC50 (HT-29): > 100 µM
- GI50 (HCT-15): 2.54 µM
- LC50 (concentration killing 50% of cells relative to time zero) (HCT-15): > 100 µM
- GI50 (SF-295): 2.41 µM
- LC50 (SF-295): > 100 µM
- GI50 (HOP-92): 4.28 µM
- LC50 (concentration killing 50% of cells) (HOP-92): > 100 µM
- GI50 (NCI-H226): 5.22 µM
- LC50 (50% lethal concentration) (NCI-H226): > 100 µM
- GI50 (SN12C): 3.8 µM
- LC50 (50% net cell kill relative to time zero) (SN12C): > 100 µM
- inhibition at 20 µg/mL (Plasmodium falciparum): 20.2%
- GI50 (SF-539): 4.57 µM
- CC50 (SF-539): 99.2 µM
- GI50 (MDA-MB-468): 0.98 µM
- LC50 (MDA-MB-468): 10 µM
- GI50 (IGROV-1): 9.36 µM
- LC50 (concentration killing 50% of cells relative to time zero) (IGROV-1): > 100 µM
- GI50 (HCC 2998): 3.5 µM
- LC50 (HCC 2998): > 100 µM
- GI50 (SR): 1.77 µM
- LC50 (SR): > 100 µM
- GI50 (RPMI-8226): 2.55 µM
- LC50 (concentration killing 50% of cells) (RPMI-8226): > 100 µM
- GI50 (MDA-MB-435): 1.59 µM
- LC50 (MDA-MB-435): > 100 µM
- GI50 (HOP-62): 5.26 µM
- LC50 (50% lethal concentration) (HOP-62): > 100 µM
- GI50 (SF-268): 3.96 µM
- LC50 (SF-268): > 100 µM
- GI50 (MDA-MB-231): 2.43 µM
- LC50 (concentration killing 50% of cells present at time zero) (MDA-MB-231): > 100 µM
- GI50 (CCRF-CEM): 2.51 µM
- LC50 (concentration killing 50% of cells relative to time zero) (CCRF-CEM): > 100 µM
- GI50 (Hs-578T): 3.77 µM
- LC50 (50% net cell kill) (Hs-578T): > 100 µM
- GI50 (UACC-62): 1.55 µM
- CC50 (UACC-62): 17.4 µM
- GI50 (T47D): 2.18 µM
- LC50 (concentration giving 50% cell kill relative to time zero) (T47D): > 100 µM
- GI50 (PC-3): 4.76 µM
- LC50 (PC-3): > 100 µM
- GI50 (TK-10): 9.51 µM
- LC50 (concentration giving 50% cell loss vs time zero) (TK-10): > 100 µM
- GI50 (ACHN): 4.21 µM
- CC50 (ACHN): > 100 µM
- GI50 (NCI/ADR-RES): 2.69 µM
- CC50 (NCI/ADR-RES): > 100 µM
- GI50 (CAKI-1): 3.82 µM
- LC50 (CAKI-1): > 100 µM
- GI50 (SNB-75): 5.03 µM
- LC50 (50% net cell kill) (SNB-75): > 100 µM

Structure (SMILES): Cc1ccc(C2CC(c3ccc(Nc4ccnc5cc(Cl)ccc45)cc3)=NN2C=O)cc1 (stereo not given)
- GI50 (NCI-H23): 6.93 µM
- CC50 (NCI-H23): > 100 µM
- GI50 (LOX IMVI): 4.11 µM
- LC50 (LOX IMVI): > 100 µM
- GI50 (BT-549): 1.65 µM
- LC50 (50% net cell kill vs time zero) (BT-549): > 100 µM
- GI50 (HCT-116): 25.2 µM
- LC50 (HCT-116): > 100 µM
- GI50 (MOLT-4): 5.13 µM
- LC50 (MOLT-4): > 100 µM
- GI50 (UACC-257): > 100 µM
- LC50 (UACC-257): > 100 µM
- GI50 (HT-29): 6.09 µM
- LC50 (HT-29): > 100 µM
- GI50 (HCT-15): 2.78 µM
- LC50 (concentration killing 50% of cells relative to time zero) (HCT-15): > 100 µM
- GI50 (SF-295): 4 µM
- LC50 (SF-295): > 100 µM
- GI50 (HOP-92): 2.14 µM
- LC50 (concentration killing 50% of cells) (HOP-92): > 100 µM
- GI50 (NCI-H226): > 100 µM
- LC50 (50% lethal concentration) (NCI-H226): > 100 µM
- GI50 (SN12C): 7.23 µM
- LC50 (50% net cell kill relative to time zero) (SN12C): > 100 µM
- inhibition at 20 µg/mL (Plasmodium falciparum): 0%
- GI50 (SF-539): > 100 µM
- CC50 (SF-539): > 100 µM
- GI50 (MDA-MB-468): 1.51 µM
- LC50 (MDA-MB-468): > 100 µM
- GI50 (IGROV-1): 26.6 µM
- LC50 (concentration killing 50% of cells relative to time zero) (IGROV-1): > 100 µM
- GI50 (HCC 2998): 7.44 µM
- LC50 (HCC 2998): > 100 µM
- GI50 (SR): 3.18 µM
- LC50 (SR): > 100 µM
- GI50 (RPMI-8226): 2.18 µM
- LC50 (concentration killing 50% of cells) (RPMI-8226): > 100 µM
- GI50 (MDA-MB-435): 1.95 µM
- LC50 (MDA-MB-435): > 100 µM
- GI50 (HOP-62): > 100 µM
- LC50 (50% lethal concentration) (HOP-62): > 100 µM
- GI50 (SF-268): 8.61 µM
- LC50 (SF-268): > 100 µM
- GI50 (MDA-MB-231): 6.09 µM
- LC50 (concentration killing 50% of cells present at time zero) (MDA-MB-231): > 100 µM
- GI50 (CCRF-CEM): 2.25 µM
- LC50 (concentration killing 50% of cells relative to time zero) (CCRF-CEM): > 100 µM
- GI50 (Hs-578T): 5.64 µM
- LC50 (50% net cell kill) (Hs-578T): > 100 µM
- GI50 (UACC-62): 4.13 µM
- CC50 (UACC-62): > 100 µM
- GI50 (T47D): 1.51 µM
- LC50 (concentration giving 50% cell kill relative to time zero) (T47D): > 100 µM
- GI50 (PC-3): 4.61 µM
- LC50 (PC-3): > 100 µM
- GI50 (TK-10): > 100 µM
- LC50 (concentration giving 50% cell loss vs time zero) (TK-10): > 100 µM
- GI50 (ACHN): 3.27 µM
- CC50 (ACHN): > 100 µM
- GI50 (NCI/ADR-RES): 5.22 µM
- CC50 (NCI/ADR-RES): > 100 µM
- GI50 (CAKI-1): > 100 µM
- LC50 (CAKI-1): > 100 µM
- GI50 (SNB-75): > 100 µM
- LC50 (50% net cell kill) (SNB-75): > 100 µM
